Screening data as filed in PubChem BioAssay.
This is one part of a sample in which hits are shown more often than they occur.
L major viab – Leishmania major promastigote growth inhibition; Leishmania major promastigotes, resazurin fluorescence viability; inhibition, % at 10 µM; hit rate 9% among 200,000; AID 1063; in the data active = inhibition above about 50%;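 also: promastigotes grown with compound for 44 hours at 28 °C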
Mdm2 ligase inh – inhibitors of human Mdm2 E3 ubiquitin ligase; Q00987; cell-based MDM2 ubiquitination luciferase reporter, 2 h; 0 = plate control, 100 = twice control, blank-subtracted; signal enhancement, % at 5 µM; hit rate 0.11% among 210,000; AID 1230;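 active = signal enhancement of 30% or more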;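 also: luminescence tracks abundance of the self-degrading MDM2-luciferase fusion protein; higher signal means inhibition of MDM2 E3 ligase activity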
Target sequence (Q00987 whole entry, looked up, the tested form may be a part): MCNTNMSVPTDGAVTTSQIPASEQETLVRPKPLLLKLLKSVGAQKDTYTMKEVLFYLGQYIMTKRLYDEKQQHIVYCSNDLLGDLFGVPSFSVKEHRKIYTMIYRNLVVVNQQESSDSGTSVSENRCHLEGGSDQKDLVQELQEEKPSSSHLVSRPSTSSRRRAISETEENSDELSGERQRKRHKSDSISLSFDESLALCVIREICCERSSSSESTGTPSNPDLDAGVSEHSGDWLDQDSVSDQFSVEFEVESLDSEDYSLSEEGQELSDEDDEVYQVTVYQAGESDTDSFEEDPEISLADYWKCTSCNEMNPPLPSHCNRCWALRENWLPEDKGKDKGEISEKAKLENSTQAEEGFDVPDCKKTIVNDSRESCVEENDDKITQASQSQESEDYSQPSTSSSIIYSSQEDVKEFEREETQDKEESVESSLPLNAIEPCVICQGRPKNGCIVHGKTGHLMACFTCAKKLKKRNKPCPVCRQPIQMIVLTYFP
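system = mammalian cells stably expressing self-ubiquitinating, self-degrading MDM2 E3–luciferase fusion | quantity = 2000 cells per well seeded | incubation = 4 h cell settling then 2 h compound exposure, 37 °C | signal = SteadyLite luminescence, 15 min reagent step | benchmarks = plate control and blank wells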
S1P4 antag – human S1P4 receptor antagonism; O95977; S1P4-expressing cells, antagonist mode, reporter read-out; inhibition, % at 4.98 µM; hit rate 0.26% among 220,000; in the data active = inhibition above about 29%;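 also: 0% = wells stimulated with agonist and 100% = vehicle wells without agonist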
S1P4 ag – activates the human S1P4 receptor; S1P4-expressing cell line, agonist reporter assay; activation, % at 4.98 µM; hit rate 0.35% among 220,000; in the data active = activation above about 11%;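 also: 0% = DMSO vehicle and 100% = reference agonist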
S1P3 antag – S1P3 (human) receptor antagonism | CHO S1P3 NFAT-BLA reporter, FRET fluorescence, antagonist mode | inhibition, % at 4.98 µM | hit rate 0.27% among 170,000 | AID 485;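 active = inhibition above the plate cutoff, the mean inhibition of test wells on that plate plus 3 SD, cut at about 28% in these data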;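 also: cells challenged with S1P at its EC80 of 0.8 µM; blue over green emission ratio from cleaved BLA substrate after 4 h stimulation; 0% = S1P-stimulated wells and 100% = unstimulated DMSO-only wells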
An asterisk follows results filed as active; / = not tested or not shown.

SMILES | L major viab | Mdm2 ligase inh | S1P4 antag | S1P4 ag | S1P3 antag
Cc1noc2ncnc(Sc3ccc(Cl)cc3)c12 | 44 | -10 | 24 | -2 | /
CC(C)CCNC(=O)c1nnc(Cc2ccc(Cl)cc2)o1 | -4 | -14 | -12 | 2 | /
CCOc1ccc2c(C)nc(NC3=NC(C)(C)C=C(C)N3)nc2c1 | 101* | -5 | -18 | 1 | /
O=C(N/C(=C/C=C/c1ccccc1)C(=O)N1CCCCC1)c1ccc([N+](=O)[O-])cc1 | 61* | -16 | 3 | 0 | -6
C(#Cc1ccccc1)C[N+]1(CC#Cc2ccccc2)CCCC1 | 100* | -5 | -11 | -1 | -3
CCOCCCNC(=O)/C(C#N)=C/c1ccc(C(=O)OC)cc1 | 58* | -20 | 5 | -1 | -17
COc1ccc(N(C(=O)c2ccco2)C(C(=O)NC2CCCC2)c2ccc(N(C)C)cc2)cc1 (stereo not given) | 54* | -4 | -11 | -1 | -28
CCOC(=O)C1(CCc2ccccc2)CCN(C2Cc3ccccc3C2)CC1 | 81* | 1 | -5 | 2 | -7
COc1ccc(N2CCN(CCCNC(=O)C3CCC(CNc4nc(=S)[nH]c5ccccc45)CC3)CC2)cc1 (stereo not given) | 86* | -2 | -2 | 4 | -22
Cc1ccc(S(=O)(=O)N(C)C)cc1NC(=O)CCNC(=O)c1ccccc1Cl | -5 | -16 | -1 | 1 | -1
O=C(NC1CCS(=O)(=O)C1)c1ccc(S(=O)(=O)N2CCCCC2)cc1 (stereo not given) | -8 | / | -1 | 0 | 20
CCN(CC)S(=O)(=O)c1cc([N+](=O)[O-])ccc1NNC(=O)Nc1ccc(Cl)c(Cl)c1 | 100* | -16 | 14 | -1 | /
COCCCN(C(=S)Nc1c(C)cc(C)cc1C)C(C)c1ccccn1 (stereo not given) | 52* | 1 | -3 | -1 | 0
CCC(CO)NCc1ccc(OCC(=O)Nc2cccc(C(F)(F)F)c2)c(OC)c1 (stereo not given) | 95* | -6 | 2 | -1 | 4
Cc1ccc(S(=O)(=O)N2CCN(C3CCN(Cc4ccccc4)CC3)CC2)cc1 | 98* | -23 | 3 | -1 | -21
CCCCN(C(=O)c1ccc(Cl)c([N+](=O)[O-])c1)c1c(N)n(CCC)c(=O)[nH]c1=O | -2 | -6 | -27 | 1 | -17
O=C(N/N=C/c1ccc(O)cc1O)/C(=C/c1ccccc1)CCO | 98* | -8 | -6 | -2 | 16
COC(=O)c1cc(Br)c(=O)n(-c2cc(C)on2)c1 | 1 | -10 | -1 | 0 | /
CC1C/C(=N\NC(=S)NC(C)C)CC(C)(C)C1 (stereo not given) | 100* | / | 7 | 0 | /
CCN(CC)S(=O)(=O)c1cccc(-c2n[nH]c(=S)n2Cc2ccccc2)c1 | 100* | -5 | 16 | -1 | -1
Cc1ccc(O)c(C(CC(=O)NC(C)C)c2ccccc2)c1 (stereo not given) | 7 | -17 | -3 | 1 | 1
Cc1csc(NC(=O)c2cc3c(s2)CCCCC3)n1 | 47 | -82 | 1 | -3 | /
O=C(Nc1ccc2c(c1)nc1n2CCN(Cc2ccccc2)C1)NC1CCCCC1 | 1 | -6 | 11 | 3 | /
Cc1ccc(S(N)(=O)=O)cc1NC(=O)/C=C/c1ccc2c(c1)OCO2 | 10 | 5 | 2 | 0 | -2
CCOc1ccccc1CNC(=O)c1ccc(Sc2ccc(Cl)cc2)c(NC(C)=O)c1 | 85* | 6 | -16 | 1 | -4
SMILES | L major viab | Mdm2 ligase inh | S1P4 antag | S1P4 ag | S1P3 antag
C=CCN(CC=C)C(=O)c1ccc(OC2CCN(Cc3ccccn3)CC2)cc1 | 59* | 3 | -9 | 0 | -5
Cc1cc2nc(C)c(Cc3ccccc3)c(=O)n2[nH]1 | 97* | -11 | 0 | 1 | -9
Cc1c(C(=O)O)[nH]c2ccc([N+](=O)[O-])cc12 | -4 | -3 | 1 | 2 | -17
O=C(CN1C(=O)NC2(CCCC2)C1=O)N1CCc2ccccc2C1 | -2 | -7 | 15 | -2 | 6
CCOC(=O)C1CCCN(C(=O)c2ccccc2[N+](=O)[O-])C1 (stereo not given) | -6 | -6 | -11 | 2 | -17
CC(=O)/C(N=Nc1ccc2c(c1)OCCO2)=C(\C)O | -9 | -46 | -29 | 0 | 1
Brc1ccc(-c2nnc3sc(CNC4CCCC4)cn23)cc1 | 91* | / | 3 | -1 | -41
Cc1ccc(-n2c(-c3ccc(Br)cc3)c[n+]3c2CCc2ccc4cccnc4c2-3)cc1 | 100* | -64 | -8 | -2 | /
O=C(NCc1ccco1)C(=S)N1CCCC1 | -2 | -7 | 5 | 0 | -16
COc1ccc(OC)c(C(=O)Cn2c3[n+](c4ccc(C(F)(F)F)cc42)CCCCC3)c1 | 99* | -12 | -3 | -1 | -9
O=C(N/N=C\c1ccc(CNS(=O)(=O)c2ccccc2)o1)C(=O)Nc1ccc(F)cc1 | -4 | -10 | -18 | 5 | 4
CC1(C)Cc2c(sc3c2c(=N)n(Cc2ccco2)c(=O)n3Cc2ccc(Cl)cc2)CO1 | 15 | -6 | -18 | -1 | /
Cn1c(CN2CCCCC2)nc2cc(NS(=O)(=O)c3ccc(F)cc3)ccc21 | 25 | -1 | 0 | 0 | -4
COc1ccc(N(CC(=O)N/N=C/c2ccc3c(c2)OCO3)S(=O)(=O)c2ccccc2)cc1 | -2 | -13 | 2 | -1 | -2
COc1cc(/C=C/C(=O)O)cc(S(=O)(=O)NCCCC(=O)O)c1OC | -6 | -9 | -11 | -1 | 3
COCCOC(=O)C1=C(N)OC2=C(C(=O)CC(C)(C)C2)C1c1cccnc1 (stereo not given) | 82* | -10 | -37 | 0 | /
COC(=O)c1ccccc1NC(=O)C1CCN(S(=O)(=O)c2cc(C)ccc2OC)CC1 | 76* | -15 | -15 | -1 | -27
COc1cccc(NC(=O)C2(S(=O)(=O)c3ccc(Cl)cc3)CC2)c1 | / | -6 | 2 | 2 | 9
COc1ccccc1OCC#CCn1ccnc1 | 8 | -3 | -4 | 0 | 1
Cc1cccc(NC(=O)CCC(=O)N/N=C/c2ccco2)c1 | -7 | -8 | -14 | 0 | -4
CC1CCc2c(C(=O)NCCCN3CCOCC3)csc2C1 (stereo not given) | 93* | / | -14 | 1 | 5
O=S(=O)(/N=C(\c1ccccc1F)N1CCCCC1)c1ccccc1 | -2 | 13 | 0 | 1 | -4
Cc1[nH]nc2c1C(c1ccsc1)C(C#N)=C(N)O2 (stereo not given) | 57* | -1 | 11 | 1 | /
COc1cccc(/C=N/NC(N)=S)c1OCc1cccc(Cl)c1 | 70* | -2 | 0 | 0 | -8
CCn1cc(C(=O)N2CCCC2)c(=O)c2cc(S(=O)(=O)N3CCOCC3)ccc21 | -9 | -5 | -20 | -1 | 22
CC(=O)N1N=C(c2ccccc2O)OC1(C)CC(=O)Nc1ccccc1 (stereo not given) | 60* | 4 | -2 | 1 | -8
CN(Cc1cn(-c2ccccc2)nc1-c1ccc(Cl)cc1)C(=O)CCC(=O)O | 3 | -7 | -15 | -1 | -7
Cc1ccc(C(=O)CC(=O)c2cccc(F)c2)c(O)c1 | 97* | -20 | 5 | 2 | /
Cn1c(Oc2ccccc2NCc2cc(Br)ccc2O)cc(=O)n(C)c1=O | 99* | 5 | -2 | -4 | -18
